According to ChEMBL document CHEMBL4622964, “Designing Dihydrofolate Reductase Inhibitors as X-ray Radiosensitizers to Reverse Radioresistance of Cervical Cancer” (ACS Med Chem Lett, 2020):
The source made the active and inactive calls. The calls are words filed in the database; no cut-off is given here.

Assays:
[1] = tested on: HeLa; assay: Antiproliferative activity against human HeLa cells assessed as reduction in cell viability preincubated for 12 hrs followed by 4 Gy irradiation and measured after 60 hrs by MTT assay; type: functional, cell-based; details: light or radiation study
Procedure, shortened: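 MTT viability assay in HeLa cancer cells, with the test agent alone (0 Gy) or combined with 4 Gy X-rays. IC50 values are in μM. Sensitivity enhancement ratio = IC50(0 Gy)/IC50(4 Gy).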

[2] = Cytotoxicity against human Ect1 cells assessed as reduction in cell viability by MTT assay; type: cell-based
Procedure, shortened: (§1)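 MTT viability assay in Ect1/E6E7 normal ectocervical epithelial cells, with the test agent alone (0 Gy) or combined with 4 Gy X-rays. IC50 values are in μM.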

[3] = Cytotoxicity against human Ect1 cells assessed as reduction in cell viability in presence of 4 Gy irradiation by MTT assay; type: cell-based; details: light or radiation study; procedure, shortened: as §1
[4] = Ratio of IC50 for cytotoxicity against human Ect1 cells assessed as reduction in cell viability by MTT assay to cytotoxicity against human Ect1 cells assessed as reduction in cell viability in presence of 4 Gy irradiation by MTT assay; type: cell-based; details: read-out: Ratio IC50
Procedure, shortened: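 MTT viability assay on Ect1/E6E7 normal ectocervical cells and HeLa cells, with 0 or 4 Gy X-rays. SER = IC50(0 Gy)/IC50(4 Gy) in the same line; safe index SI4 = IC50 Ect1/E6E7 + 4 Gy divided by IC50 HeLa + 4 Gy.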

[5] = tested on: HeLa; assay: Induction of cell cycle arrest in human HeLa cells assessed as accumulation at G1 phase at 1 uM after 48 hrs by propidium iodide staining based flow cytometric analysis (reference value: 40.7%); type: functional
[6] = tested on: HeLa; assay: Induction of cell cycle arrest in human HeLa cells assessed as accumulation at S phase at 1 uM after 48 hrs by propidium iodide staining based flow cytometric analysis (reference value: 41.6%); type: functional
[7] = tested on: HeLa; assay: Induction of cell cycle arrest in human HeLa cells assessed as accumulation at G1 phase at 1 uM after 48 hrs in presence of 4 Gy X-ray radiation by propidium iodide staining based flow cytometric analysis (reference value: 28.6%); type: functional
[8] = tested on: HeLa; assay: Induction of apoptosis in human HeLa cells assessed as caspase-3 activation at 1 uM using Ac-DEVD-AMC as substrate after 12 hrs by fluorescence based assay relative to control; type: functional
Procedure, shortened: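 Caspase-3 and caspase-8 activities were measured in HeLa cells after 12 h at 1 μM, without or with 4 Gy X-rays. Mean ± SD of three independent experiments.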

[9] = tested on: HeLa; assay: Induction of mitochondrial dysfunction in human HeLa cells assessed as change in mitochondrial membrane potential at 1 uM incubated for 24 hrs by JC1 staining based flow cytometry (reference value: 1.3%); type: functional
Procedure, shortened: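 Mitochondrial membrane potential was assessed by JC-1 flow cytometry in HeLa cells treated at 1 μM without or with 4 Gy X-rays. Green fluorescence gives the proportion of cells with lost ΔΨm.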

[10] = tested on: HeLa; assay: Inhibition of cell migration in human HeLa cells assessed as reduction in migration velocity at 1 uM after 24 hrs by phase contrast microscopic analysis; type: functional, cell-based
Procedure, shortened: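 Wound-healing scratch assay on HeLa monolayers, compound with or without 4 Gy X-rays; wound closure recorded by phase-contrast microscopy at set times; migrated cells counted manually; mean ± SD of three independent experiments.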

[11] = Drug localization in lysosome of human HeLa cells at 20 uM after 4 hrs by LysoTracker/DAPI staining based fluorescence microscopic analysis; type: ADME, subcellular
Procedure, shortened: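 HeLa cells pretreated with 20 μM compound; LysoTracker added 2 h and DAPI 30 min before each time point; compound green fluorescence (emission about 510 nm) overlaid with lysosome (red) and nucleus under fluorescence microscope.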

[12] = tested on: HeLa; assay: Antitumor activity against human HeLa cells xenografted in BALB/c mouse at 4 mg/kg, iv administered for every 3 days for 21 days; type: functional, organism-based
Procedure, shortened: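 Nude mice bearing HeLa tumors; compound by tail-vein injection every 3 days over 21 days at 4 mg/kg, alone or combined with X-rays.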

[13] = Toxicity in BALB/c mouse xenografted with human HeLa cells assessed as liver damage at 4 mg/kg, iv administered for every 3 days for 21 days and measured after 24 hrs post last dose by H and E staining based light microscopic analysis; type: organism-based; details: in vivo
Procedure, shortened: (§2)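 HeLa-tumor-bearing nude mice dosed at 4 mg/kg iv every 3 days for 21 days, alone or with X-rays; euthanized 24 h after last injection; heart, liver, lungs, kidneys and spleen sectioned and stained with H&E.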

[14] = Toxicity in BALB/c mouse xenografted with human HeLa cells assessed as kidney damage at 4 mg/kg, iv administered for every 3 days for 21 days and measured after 24 hrs post last dose in presence of 4 Gy X-ray irradiation by H and E staining based light microscopic analysis; type: organism-based; details: in vivo; procedure, shortened: as §2
[15] = Toxicity in BALB/c mouse xenografted with human HeLa cells assessed as liver damage by measuring effect on ALT level at 4 mg/kg, iv administered every 3 days for 21 days; type: organism-based; details: in vivo
Procedure, shortened: (§3)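 HeLa xenograft nude mice dosed at 4 mg/kg iv every 3 days over 21 days, alone or with X-rays; blood collected 24 h after last injection for serum biochemistry: ALT, AST (liver), BUN and uric acid (kidney).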

[16] = Toxicity in BALB/c mouse xenografted with human HeLa cells assessed as liver damage by measuring effect on AST level at 4 mg/kg, iv administered every 3 days for 21 days; type: organism-based; details: in vivo; procedure, shortened: as §3
[17] = Toxicity in BALB/c mouse xenografted with human HeLa cells assessed as kidney damage by measuring effect on uric acid level at 4 mg/kg, iv administered every 3 days for 21 days in presence of 4 Gy X-ray irradiation; type: organism-based; details: in vivo; procedure, shortened: as §3
[18] = Drug uptake in human HeLa cells at 4 uM after 4 hrs by fluorescence based assay; type: ADME, cell-based

Nc1nc(N)c2nc3c(nc2n1)-c1cccc2cccc-3c12
IC50 [1]: 0.64 µM
IC50 [2]: 6.9 µM
IC50 [3]: 3.1 µM
selectivity ratio [4]: 2.2
Activity [5]: 38.7%
Activity [6]: 29.2%
Activity [7]: 47.7%
Activity [8]: 121%
Activity [9]: 6.8%
inhibition [10]: Active
Drug uptake [11]: Active
Activity [12]: Active
Activity [13]: Non-Toxic
Activity [14]: Non-Toxic
Activity [15]: Non-Toxic
Activity [16]: Non-Toxic
Activity [17]: Non-Toxic
Drug uptake [18]: Active
